What was measured:
[1] = (§1) Ratio of compound EC50 to N-((5-bromopyridin-2-yl)carbamothioyl)-4-chlorobenzamide EC50 for antiviral activity against Hepatitis B virus genotype C infected in chimeric humanized liver mouse model PXB cells assessed as inhibition of HBsAg level treated with infected cells on day 2 and measured on day 12 to 14 by ELISA; type: functional; conditions: time 10-12 day
Outline: (§2)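 PXB hepatocytes received serially diluted compound on day 2 and HBV genotype C on day 0. After 20–28 h, cells were washed and compound-containing medium renewed. Supernatant antigen on days 12–14 was measured by ELISA to give EC50 (50% antigen reduction). Each value is expressed as a ratio to the EC50 of the parent lead compound in the same antigen assay.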

[2] = as §1, with “HBcrAg” for “HBsAg”; type: functional; conditions: time 10-12 day; outline: as §2
[3] = Cytotoxicity against human HepG2 cells assessed as reduction in cell viability incubated for 7 days by MTT assay; type: toxicity, cell-based; conditions: time 7 day
Outline: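 HepG2 (human hepatocellular carcinoma) viability by MTT assay, optical density read on a kinetic microplate reader. CC50 is the concentration giving 50% reduction of viability. Mean of at least two independent experiments.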

[4] = Cytotoxicity against human HuCCT-1 cells assessed as reduction in cell viability by MTT assay; type: toxicity, cell-based
Outline: (§3)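 Each cell line cultured with serially diluted compound, then viability measured by MTT assay on a microplate reader. CC50 is the concentration giving 50% reduction of viability.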

[5] = Cytotoxicity against human SSP-25 cells assessed as reduction in cell viability by MTT assay; type: toxicity, cell-based; outline: as §3
[6] = Cytotoxicity against human Li-7 cells assessed as reduction in cell viability by MTT assay; type: toxicity, cell-based; outline: as §3
[7] = Cytotoxicity against human G415 cells assessed as reduction in cell viability by MTT assay; type: toxicity, cell-based; outline: as §3
[8] = Cytotoxicity against human HLE cells assessed as reduction in cell viability by MTT assay; type: toxicity, cell-based; outline: as §3
[9] = Cytotoxicity against human Huh-7 cells assessed as reduction in cell viability by MTT assay; type: toxicity, cell-based; outline: as §3
[10] = Cytotoxicity against human LI90 cells assessed as reduction in cell viability by MTT assay; type: toxicity, cell-based; outline: as §3
[11] = Cytotoxicity against human RBE cells assessed as reduction in cell viability by MTT assay; type: toxicity, cell-based; outline: as §3
[12] = system: Hepatitis B virus; test: Antiviral activity against Hepatitis B virus genotype C infected in chimeric humanized liver mouse model PXB cells assessed as inhibition of HBcrAg level treated with infected cells on day 2 and measured on day 12 to 14 by ELISA; type: functional, organism-based
Outline: (§4)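 Human hepatocytes (PXB cells) from chimeric humanized-liver mice were seeded in 96-well plates, with serially diluted compound in fresh medium added on day 2. HBV genotype C was added on day 0. After 20–28 h, cells were PBS-washed and medium plus compound replenished. Supernatants were harvested on days 12–14, and antigen was quantified by ELISA. EC50 is the concentration giving 50% antigen reduction.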

[13] = system: Hepatitis B virus; test: Antiviral activity against Hepatitis B virus genotype C infected in chimeric humanized liver mouse model PXB cells assessed as inhibition of HBsAg level treated with infected cells on day 2 and measured on day 12 to 14 by ELISA; type: functional, organism-based; outline: as §4

| SMILES | Ratio EC50 [1] | Ratio EC50 [2] | CC50 at 168 h [3] [µM] | also measured |
| --- | --- | --- | --- | --- |
| O=C(NC(=S)Nc1ccc(Br)cn1)c1ccc(Br)cc1 | >4.8 | >12 | 41.8 | – |
| O=C(NC(=S)Nc1ccc(C(F)(F)F)cn1)c1ccc(O)cc1 | >4.8 | 0.86 | 23.7 | – |
| O=C(NC(=S)Nc1ccc(Br)cn1)c1ccc(C(F)(F)F)cc1 | 0.63 | 1.7 | > 100 | CC50 [4]: > 100 µM; CC50 [5]: 76.3 µM; CC50 [6]: > 100 µM; CC50 [7]: > 100 µM; CC50 [8]: > 100 µM; CC50 [9]: 92.7 µM; CC50 [10]: 62.1 µM; CC50 [11]: 81.1 µM |
| CC(C)c1ccc(C(=O)NC(=S)Nc2ccc(C(F)(F)F)cn2)cc1 | >4.8 | >12 | 61.9 | – |
| O=C(NC(=S)Nc1ccc(Cl)cn1)c1ccc(Cl)cc1 | 6.9 | 7.5 | 66.3 | – |
| COc1ccc(C(=O)NC(=S)Nc2ccc(C(F)(F)F)cn2)cc1 | >4.8 | >12 | 75.9 | – |
| O=C(NC(=S)Nc1cc2ccccc2cn1)c1ccc(Cl)cc1 | 31 | 2.9 | 79.1 | – |
| O=C(NC(=S)Nc1ccc(Br)cn1)c1ccc(Cl)cc1 | – | – | > 100 | EC50 [12]: 0.044 µM; EC50 [13]: 0.69 µM |
| Cc1ccc(C(=O)NC(=S)Nc2ccc(C(F)(F)F)cn2)cc1 | >4.8 | >12 | 89.8 | – |
| O=C(NC(=S)Nc1cc(-c2ccccc2)c(C(F)(F)F)cn1)c1ccc(Cl)cc1 | 11 | 22 | > 100 | – |
| O=C(NC(=S)Nc1ccc(C(F)(F)F)cn1)c1ccc(Cl)cc1 | 0.005 | 0.032 | > 100 | CC50 [4]: > 100 µM; CC50 [5]: 61.3 µM; CC50 [6]: > 100 µM; CC50 [7]: > 100 µM; CC50 [8]: > 100 µM; CC50 [9]: > 100 µM; CC50 [10]: > 100 µM; CC50 [11]: > 100 µM |
| O=C(NC(=S)Nc1ccc(C(F)(F)F)cn1)c1ccc(C(F)(F)F)cc1 | >2.9 | 16 | > 100 | – |
| CC(C)(C)c1ccc(C(=O)NC(=S)Nc2ccc(C(F)(F)F)cn2)cc1 | >4.8 | >12 | > 100 | – |
| O=C(NC(=S)Nc1ccc(C(F)(F)F)cn1)c1ccc(I)cc1 | >4.8 | >12 | > 100 | – |
| O=C(NC(=S)Nc1ccc(C(F)(F)F)cn1)c1ccc([N+](=O)[O-])cc1 | 0.37 | 2.7 | > 100 | – |
| O=C(NC(=S)Nc1ccc(F)cn1)c1ccc(Cl)cc1 | 8.1 | 6.2 | > 100 | – |
| O=C(NC(=S)Nc1ccc(C(F)(F)F)cn1)c1ccc(Br)cc1 | 2.7 | 3.8 | > 100 | – |
| O=C(NC(=S)Nc1ccc(C(F)(F)F)cn1)c1ccc(F)cc1 | >4.8 | >12 | 42.2 | – |
| Cc1ccc(NC(=S)NC(=O)c2ccc(Cl)cc2)nc1 | 3.8 | 3.7 | 43.8 | – |
| O=C(NC(=S)Nc1ccc([N+](=O)[O-])cn1)c1ccc(Cl)cc1 | 12 | 20 | > 100 | – |
| O=C(NC(=S)Nc1ccccn1)c1ccc(Cl)cc1 | 5.5 | 7.6 | 26.8 | – |
| C[C@H](Cn1cnc2c(N)ncnc21)OCP(=O)(O)O [TENOFOVIR ANHYDROUS] | – | – | – | EC50 [12]: 0.36 µM; EC50 [13]: > 2 µM |

— ChEMBL document CHEMBL5356943, “Development of anti-HBV agents targeting HBV capsid proteins” (RSC Med Chem, 2023)
